Assay results: publication PMC8943622 (Journal of Cerebral Blood Flow & Metabolism, 2021)
Several values for one entry are separate records, joined by “and”; a condition that tells them apart may be missing. Equal entries are not always repeated. Where two headings read alike, the source gives them in different places.

What was measured:
[1] = system: MAGL; experiment: [18F]T-401 PET after JW642 pretreatment; format: in vivo, rhesus monkey (Macaca mulatta)
[2] = system: MAGL; format: in vivo, rhesus monkey (Macaca mulatta); conditions: baseline; for VT mean: mean of three monkeys; for VT: M187
[3] = Radiometabolite analysis of [18F]T-401 in arterial plasma; format: in vivo, rhesus monkey; conditions: 30 min after injection; baseline and JW642 blockade
In short: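 Anaesthetised monkeys had 24 serial saphenous-artery samples taken over the 120 min scan. Plasma was separated at 15000 × g, 3 min, 4 °C. Samples from 2, 5, 10, 30, 60, 90 and 120 min went to HPLC (Atlantis T3, acetonitrile/H2O 40/60, 1.0 mL/min, 254 nm). Decay-corrected parent-to-total radioactivity came from peak areas. Blockade used i.v. test compound 0.01–0.3 mg/kg, 5 min before the radioligand, in one monkey.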

[4] = molecular target: T1, MAGL (Macaca mulatta, UniProt H9ESL3); experiment: In vivo Scatchard plot analysis of baseline [18F]T-401 PET data; set-up: species or system rhesus monkey
T1 sequence (H9ESL3 1-303): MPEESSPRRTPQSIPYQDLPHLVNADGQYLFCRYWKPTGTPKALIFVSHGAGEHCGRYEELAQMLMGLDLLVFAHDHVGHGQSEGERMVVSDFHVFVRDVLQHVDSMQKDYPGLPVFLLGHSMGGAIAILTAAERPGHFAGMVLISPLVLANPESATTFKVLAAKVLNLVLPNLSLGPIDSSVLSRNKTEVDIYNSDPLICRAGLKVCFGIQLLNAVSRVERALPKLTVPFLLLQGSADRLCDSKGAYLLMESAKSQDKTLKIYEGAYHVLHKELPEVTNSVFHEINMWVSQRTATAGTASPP
In short: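 Three male rhesus monkeys (5–7 kg) were given ketamine 10 mg/kg i.m., then intubated and kept on 1–2% isoflurane, with a heating pad. After a 68Ge–68Ga transmission scan, a 120 min 3D list-mode emission scan began at i.v. radioligand injection (356 ± 50 MBq, 343 ± 68 GBq/μmol). Baseline data were analysed by Scatchard plot to give KD and Bmax in representative ROIs.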

Structure (SMILES) | non-displaceable distribution volume (VND) ([1]; Lassen's plot, averaged x-intercept of regression lines, monkey brain) | VND as portion of VT ([1]; pons) | VT mean ([2]; CB) | VT mean ([2]; FCX) | VT mean ([2]; HIP) | VT ([2]; OCC) | VT mean ([2]; OCC) | VT mean ([2]; Pons) | VT ([2]; STR) | VT mean ([2]; STR) | VT mean ([2]; THA) | time of peak brain uptake after injection ([2]; monkey brain) | mean VT, upper end of range ([2]; printed as striatum) | parent fraction in arterial plasma [3] | Kd ([4]; FCX) | Kd ([4]; HIP) | EC50, plasma JW642 concentration inducing 50% occupancy of MAGL ([1]; Hill's plot of occupancy versus plasma concentration, monkey M187) | MAGL occupancy ([1]; JW642 0.01 mg/kg i.v., Lassen's plot) | MAGL occupancy ([1]; JW642 0.3 mg/kg i.v., Lassen's plot, 0.3 mg/kg)
Cc1ccnc([18F])c1-c1cccc(N2C[C@H](N3CCN(C(=O)c4nccs4)CC3)CC2=O)c1 [[^18F]T-401, (4R)-1-{3-[2-[^18F]fluoro-4-methylpyridin-3-yl]phenyl}-4-[4-(1,3-thiazol-2-ylcarbonyl)piperazin-1-yl]pyrrolidin-2-one] | 0.69 mL/cm^3 | 14.6% | 7.17 mL/cm^3 | 11.7 mL/cm^3 | 5.95 mL/cm^3 | 11.89 mL/cm^3 | 9.96 mL/cm^3 | 4.73 mL/cm^3 | 12.51 mL/cm^3 | 9.05 mL/cm^3 | 6.36 mL/cm^3 | 5 to 15 min | 11.7 mL/cm^3 | approximately 30% | 4.18 nM | 1.09 nM | – | – | –
O=C(OC(C(F)(F)F)C(F)(F)F)N1CCN(Cc2cccc(Oc3ccccc3)c2)CC1 [JW642] | – | – | – | – | – | – | – | – | – | – | – | – | – | – | – | – | 0.126 µg/mL and 0.1261 µg/mL | 20% | 94% and 93%
